Assay [1] concerns cytokine production by OVA stimulated splenocytes. The assay is described as follows: Mouse splenocyte cytokine assay. The format is cell-based. To be noted: for inhibiting TH2 cytokine production compared with dexamethasone (in words): IL-5, IL-13, 10 nM (Figure 9). An outline of the steps:
(§1)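 Female Balb-C mice (6–8 weeks) were immunized s.c. weekly for four weeks with 25 µg OVA adsorbed to 1 mg alum in 200 µl PBS. Splenocytes were strained and resuspended at 1.3×10^6 cells/mL in RPMI-1640, then given test material in DMSO plus OVA. Replicate control wells held DMSO or DMSO+OVA. Supernatant cytokines were read by sandwich ELISA at 450 nm against standards in each replicate assay. Viability was checked by trypan blue count.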

Assay [2] has as its system IL-5 production. The assay is described as follows: IL-5 production by OVA stimulated mouse splenocytes. The format is cell-based. The note with it: pure compounds or fractions. An outline of the steps:
as §1

With `CCCCCC[C@H]1C(=O)O[C@H](C)[C@H](NC(=O)c2cccc(NC=O)c2O)C(=O)O[C@@H](C)[C@@H]1OC(=O)c1ccccc1` [compound 7], the “inhibiting TH2 cytokine production compared with dexamethasone (in words)” value in assay [1] is on record as “as effective as dexamethasone”.

`CC(C)C(=O)O[C@H]1[C@H](C)OC(=O)[C@@H](NC(=O)c2cccc(NC=O)c2O)[C@@H](C)OC(=O)[C@@H]1Cc1ccccc1` [compound 2]: the “inhibiting TH2 cytokine production compared with dexamethasone (in words)” value in assay [1] was “as effective as dexamethasone”.

For `C[C@@H]1OC(=O)[C@@H](NC(=O)c2cccc(NC=O)c2O)[C@@H](C)OC(=O)[C@H](Cc2ccccc2)[C@H]1O` [compound 10], the “suppression of IL-5 production (in words)” value in assay [2] was “low micromolar”. Besides, in assay [1], the “suppression of cytokine production by OVA stimulated splenocytes (in words)” value is recorded as “low micromolar”.

The values above are taken from paper PMC2735501 (Journal of medicinal chemistry, 2009).
